# Screening data: PubChem, Broad Institute
# A1 apoptosis 2 = compounds inhibiting A1, read as caspase activation; 24,000 tested, under 10 active; MEF A1-2A-BIM cells, caspase-Glo luminescence, 3 h; percent of clofoctol response, DMSO zero; caspase activation, % (no concentration beside the values); in the data active = caspase activation above about 5.9%; inconclusive = no clear call, values can overlap the other calls; inactive = below about 2.2%
#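 Material: A1-2A-BIM-expressing MEF cells. Buffer or medium: RPMI-1640 plus 10% FBS. Incubation: cells settled overnight, compound exposure 3 h at 37 °C, 5% CO2. Signal: Caspase-Glo 3/7 luminescence, 1 h at room temperature.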
# INS-1E rescue = preserves ATP levels in cytokine-treated INS-1E cells. 20,000 tested, 0.1% active. protection from cytokine-induced ATP loss, % at 10 µM. INS-1E cytokine-induced death, ATP luminescence, 48 h; normalised: neutral wells 0, positive control 100;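 active = mean replicate protection from cytokine-induced ATP loss at least 50% and at least 75% of replicates each reaching 50%; inconclusive = meets only one of the two criteria, mean or replicate share; inactive = fails both the mean and replicate share criteria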
#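 Material: INS-1E rat cells; Quantity: 8000 cells/well; Buffer or medium: phenol-red-free RPMI with 5% fetal bovine serum; Probe or stimulus: cytokine cocktail of IFN-γ, TNF-α and IL-1β; Compound dosing: single test concentration per compound, delivered by pin transfer; Incubation: 48 h co-treatment, 10 min post-lysis read; Signal: CellTiter-Glo luminescence.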
# T cruzi intra = intracellular Trypanosoma cruzi inhibition. intracellular Trypanosoma cruzi in host cells, plate reader. activity score (inhibition), % at 5.01 µM. 22,000 tested, 4.9% active. AID 651903; in the data active = activity score above about 55%; inconclusive = no clear call, values can overlap the other calls;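 note: parasites and compound incubated about four days before reading; 0% = median of neutral control wells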
# Numbers without * were called inactive; ? = inconclusive; . = no result given. Many of the other results were omitted from the sample, so hits are more common in it than they were.
SMILES,A1 apoptosis 2,INS-1E rescue,T cruzi intra
COc1cc2c(cc1O)C(c1cccs1)N(C)CC2 (stereo not given),-0.3,.,.
Cc1ccc(S(=O)(=O)N(C)C[C@H]2OCCCC[C@@H](C)Oc3ccc(NS(=O)(=O)c4ccc(Cl)cc4)cc3C(=O)N([C@H](C)CO)C[C@@H]2C)cc1,.,-10.1,64.3*
C[C@@H]1CN([C@@H](C)CO)C(=O)c2cc(NC(=O)CCCN(C)C)ccc2O[C@H]1CN(C)Cc1ccc(C(F)(F)F)cc1,.,5.4,-18.3
C=CCN1C(=O)[C@@]2(O[C@@H](CCO)[C@H]([Si](C)(C)c3ccc(OC)cc3)[C@H]2C)c2cc(I)ccc21,-2.1,.,.
C[C@@H]1CN([C@@H](C)CO)C(=O)c2cccc(NC(=O)Nc3ccc(F)cc3)c2O[C@@H]1CN(C)Cc1ccc(-c2ccccc2)cc1,-0.4,-67.4,68.6*
Cc1cccc(CN(C)C[C@@H]2Oc3ncc(-c4cccc(F)c4)cc3C(=O)N([C@H](C)CO)C[C@@H]2C)c1,1.7,.,40.0
C[C@H](CO)N1C[C@H](C)[C@@H](CN(C)Cc2ccccc2)Oc2ccc(NS(=O)(=O)c3ccc(F)cc3)cc2CC1=O,-0.2,.,.
C[C@]1(C(=O)NC2CC2)c2ccccc2C(=O)N(Cc2cc(C(F)(F)F)cc(C(F)(F)F)c2)[C@H]1c1ccc(CO)cc1,1.3,.,.
C[C@H](CO)N1C[C@H](C)[C@H](CN(C)Cc2ccc(-c3ccccc3)cc2)Oc2ccc(NC(=O)NC3CCCCC3)cc2CC1=O,.,-20.5,39.0
O=C(N/N=C/c1cc2ccccc2n1S(=O)(=O)c1ccccc1)c1ccccc1O,-0.9,4.8,0.2
CC(C)(C)OC(=O)N1CCC[C@H]1/C=N/NC(=O)CCCCCCC(=O)O,.,2.6,-10.4
Cc1ccc(S(=O)(=O)Nc2cccc3c2O[C@H](CN(C)Cc2ccc(-c4ccccc4)cc2)[C@@H](C)CN([C@H](C)CO)C3=O)cc1,.,-4.1,47.3
COc1ccc(NC(=O)Nc2ccc3c(c2)C(=O)N([C@H](C)CO)C[C@H](C)[C@@H](CN(C)C(=O)Nc2ccc(C(F)(F)F)cc2)OCCCC[C@@H](C)O3)cc1,.,-16.5,68.7*
C[C@H]1CN([C@@H](C)CO)C(=O)Cc2cc(NC(=O)Nc3ccc(F)cc3)ccc2O[C@H]1CN(C)Cc1ccc(C(F)(F)F)cc1,.,-52.0,45.6
C=CCNC(=O)[C@H]1[C@@H]2C(=O)O[C@@H](c3ccccc3)[C@@H](c3ccccc3)N2[C@@H](c2ccc(O)cc2)[C@]12C(=O)Nc1ccc(C#CCC(C(=O)OC)C(=O)OC)cc12,0.6,.,.
Cc1ccc(/C=N/NC(=O)CCCCCC(=O)O)o1,-0.4,-3.5,-15.3
C[C@H](CO)N1C[C@H](C)[C@H](CN(C)C(=O)Nc2ccc(C(F)(F)F)cc2)OCCCC[C@H](C)Oc2ccc(NS(=O)(=O)c3ccc(F)cc3)cc2C1=O,-1.6,.,.
COc1ccc(S(=O)(=O)N(C)C[C@@H]2Oc3ncc(C#Cc4ccc(C(F)(F)F)cc4)cc3C(=O)N([C@H](C)CO)C[C@@H]2C)cc1,.,-4.2,82.4*
C[C@H](CO)N1C[C@H](C)[C@@H](CN(C)Cc2ccc(Oc3ccccc3)cc2)Oc2ccc(NC(=O)CCCCCC(=O)Nc3ccccc3N)cc2C1=O,.,4.6,12.6
C[C@H](CO)N1C[C@H](C)[C@H](CN(C)Cc2ccc3c(c2)OCO3)Oc2c(NC(=O)Nc3ccc(F)cc3)cccc2C1=O,.,-22.0,49.8
C[C@@H]1CCCCO[C@H](CN(C)C(=O)Nc2cccc3ccccc23)[C@@H](C)CN([C@H](C)CO)C(=O)c2cc(NS(=O)(=O)c3ccc(Cl)cc3)ccc2O1,0.1,-1.6,66.2*
Cc1ccc(O)c(/C=N/NC(=O)CCCCCC(=O)O)c1,-0.2,-8.4,0.9
C[C@H]1CN([C@@H](C)CO)C(=O)Cc2cc(NC(=O)Nc3ccc4c(c3)OCO4)ccc2O[C@H]1CN(C)Cc1ccc(Cl)c(Cl)c1,.,-6.4,63.3*
COc1cc(Br)cc(/C=N/NC(=O)c2cccc(C(=O)NO)c2)c1O,-3.1,7.9,-25.3
C[C@@H]1CN([C@@H](C)CO)C(=O)c2cc(NC(=O)Nc3ccc(F)cc3)ccc2O[C@@H](C)CCCCO[C@H]1CN(C)CC1CC1,0.9,.,.
SMILES,A1 apoptosis 2,INS-1E rescue,T cruzi intra
Cc1ccc(S(=O)(=O)Nc2ccc3c(c2)CC(=O)N([C@H](C)CO)C[C@@H](C)[C@@H](CN(C)Cc2ccc(C(F)(F)F)cc2)O3)cc1,.,-10.4,61.0*
COCCOC(=O)N1C(=O)[C@@]2(c3cc(C#CC4=CCCCC4)ccc31)[C@H](C(=O)N1CCN(c3ncccn3)CC1)[C@H]1C(=O)O[C@H](c3ccccc3)[C@H](c3ccccc3)N1[C@@H]2c1ccccc1OCCO,-0.6,.,.
O=C(CCCCCC(=O)Nc1ccccc1O)N/N=C/c1ccc(O)cc1O,-1.3,-1.4,22.0
CCOc1cc(/C=N/NC(=O)CCCCCCC(=O)NO)ccc1O,0.4,.,.
C[C@@H]1CCCCO[C@H](CN(C)C(=O)C2CCCCC2)[C@@H](C)CN([C@H](C)CO)C(=O)c2cc(NC(=O)Nc3ccc(C(F)(F)F)cc3)ccc2O1,-0.6,-20.7,61.2*
Cc1ccc(S(=O)(=O)Nc2ccc3c(c2)CC(=O)N([C@@H](C)CO)C[C@@H](C)[C@H](CN(C)Cc2ccc(C(F)(F)F)cc2)O3)cc1,-0.3,.,.
